High-throughput results as filed in PubChem.
A1 apoptosis 2 – A1 inhibitors via caspase activation, primary screen, cell-based, luminescence, HTS, two replicates | MEF A1-2A-BIM cells, caspase-Glo luminescence, 3 h; percent of clofoctol response, DMSO zero | caspase activation, % (test concentration not listed) | 24,000 tested, under 10 active; in the data active = caspase activation above about 5.9%
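Material: mouse embryonic fibroblasts co-expressing A1 and BIM (A1-2A-BIM), primed for A1 dependence / Quantity: 2500 cells/well / Buffer or medium: RPMI-1640 growth medium with 10% FBS / Doses: 50 nL compound per well, pinned / Schedule: 3 h compound exposure at 37 °C / Signal: Caspase-Glo luminescence (DEVD substrate) / Measure: Caspase-3/7 activation, seen as rise in luminescence signal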
INS-1E rescue – protection of INS-1E cells from cytokine death, primary screen, ATP luminescence, single point. 20,000 tested, 0.1% active. protection from cytokine-induced ATP loss, % at 10 µM. INS-1E cytokine-induced death, 48 h; normalised: neutral wells 0, positive control 100;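 active = mean replicate protection from cytokine-induced ATP loss at least 50% and at least 75% of replicates each reaching 50%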
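Material: INS-1E rat cells; Quantity: 8000 cells/well; Buffer or medium: phenol-red-free RPMI with 5% fetal bovine serum; Probe or stimulus: cytokine cocktail of IFN-γ, TNF-α and IL-1β; Compound dosing: single test concentration per compound, delivered by pin transfer; Incubation: 48 h co-treatment, 10 min post-lysis read; Signal: CellTiter-Glo luminescence.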
T cruzi HTS – inhibitors of intracellular Trypanosoma cruzi, primary screen, cell-based, plate reader, single point, set 2. intracellular Trypanosoma cruzi in host cells. activity score (inhibition), % at 5.01 µM. 22,000 tested, 4.9% active; in the data active = activity score above about 55%;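 also: parasites and compound incubated about four days before reading; 0% = median of neutral control wells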
* = called active by the depositor. Only a selection was taken, and hits are over-represented in it overall.

What do the screens show for `C[C@H](CO)N1C[C@H](C)[C@@H](CN(C)Cc2ccc(C(F)(F)F)cc2)Oc2ccc(NC(=O)Nc3ccccc3)cc2CC1=O`?
A1 apoptosis 2: 2

What do the screens show for `C[C@@H]1CN([C@@H](C)CO)C(=O)c2cccc(NC(=O)Nc3ccc(F)cc3)c2O[C@@H]1CN(C)Cc1ccc(Cl)c(Cl)c1`?
A1 apoptosis 2: -2; INS-1E rescue: -71; T cruzi HTS: 21

What do the screens show for `O=C(CCCCCCC(=O)N/N=C/c1ccc(O)cc1)NO`?
A1 apoptosis 2: -2

Results for COc1ccc(NC(=O)Nc2ccc3c(c2)C(=O)N([C@H](C)CO)C[C@H](C)[C@@H](CN(C)C(=O)Nc2ccccc2)OCCCC[C@@H](C)O3)cc1 ?
A1 apoptosis 2: 0; INS-1E rescue: -5; T cruzi HTS: -3

How did C[C@H](CO)N1C[C@H](C)[C@@H](CN(C)Cc2ccc(Oc3ccccc3)cc2)Oc2ccc(NC(=O)Nc3ccc(F)cc3)cc2CC1=O do in these assays?
A1 apoptosis 2: 0

What do the screens show for `C[C@H](CO)N1C[C@H](C)[C@H](CN(C)S(=O)(=O)c2ccc(Cl)cc2)Oc2ccc(NS(=O)(=O)c3ccc(F)cc3)cc2CC1=O`?
INS-1E rescue: -6; T cruzi HTS: 22

Results for COc1ccc(CN(C)C[C@@H]2Oc3ccc(NC(=O)Cc4ccccc4)cc3CC(=O)N([C@@H](C)CO)C[C@@H]2C)cc1 ?
A1 apoptosis 2: 0; INS-1E rescue: -4; T cruzi HTS: 67*

How did C[C@H]1CCCCO[C@@H](CN(C)CC2CCCCC2)[C@@H](C)CN([C@@H](C)CO)C(=O)c2cc(NC(=O)Nc3ccc(F)cc3)ccc2O1 do in these assays?
A1 apoptosis 2: 1

How did C[C@H]1CN([C@@H](C)CO)C(=O)Cc2cc(NC(=O)Nc3cccc4ccccc34)ccc2O[C@@H]1CN(C)Cc1ccccc1 do in these assays?
INS-1E rescue: -16; T cruzi HTS: 58*

Results for C[C@@H]1CN([C@H](C)CO)C(=O)Cc2cc(NC(=O)Nc3ccc4c(c3)OCO4)ccc2O[C@H]1CN(C)Cc1ccccc1 ?
A1 apoptosis 2: -1; INS-1E rescue: -8; T cruzi HTS: -15

How did Cc1ccc(S(=O)(=O)N(C)C[C@@H]2Oc3ccc(NC(=O)c4ccncc4)cc3C(=O)N([C@H](C)CO)C[C@H]2C)cc1 do in these assays?
INS-1E rescue: 2; T cruzi HTS: -14

How did C[C@@H]1CN([C@H](C)CO)C(=O)Cc2cc(NC(=O)Cc3cn(C)c4ccccc34)ccc2O[C@@H]1CN(C)Cc1ccc(Oc2ccccc2)cc1 do in these assays?
A1 apoptosis 2: 1; INS-1E rescue: -55; T cruzi HTS: 65*

How did CC(C)NC(=O)Nc1cccc2c1O[C@H](CN(C)Cc1ccc(C(=O)Nc3ccccc3N)cc1)[C@H](C)CN([C@@H](C)CO)C2=O do in these assays?
A1 apoptosis 2: -1; INS-1E rescue: 28; T cruzi HTS: 52
